Experimental data: ChEMBL document CHEMBL4052819 (2017)
≈ marks a conversion by molar mass, not a printed value. Calls of active or inactive are those of the source. No cut-off for these calls is given here. Non-standard residues stand in square brackets, D forms with d. Residues, ends and D or L forms follow the SMILES beside them. *: point of attachment. Cha = N[C@@H](CC1CCCCC1)C(=O)O; Heptanoyl = CCCCCCC(=O)*; Dab = NCC[C@H](N)C(=O)O

What was measured:
Staphylococcus aureus [1] = experiment: Antibiofilm activity against methicillin-resistant Staphylococcus aureus LAC established catheter-associated biofilm model at 20 times MIC after 72 hrs relative to control; type: functional
Acinetobacter baumannii [2] = experiment: Potentiation of rifampicin-mediated antibacterial activity against Acinetobacter baumannii ATCC 19606 assessed as decrease in rifampicin MIC at 4 ug/ml by checkerboard method relative to control; type: functional, ATCC 19606 = CIP 70.34 = JCM 6841
Klebsiella pneumoniae [3] = experiment: Potentiation of erythromycin-mediated antibacterial activity against Klebsiella pneumoniae ATCC 13883 assessed as decrease in erythromycin MIC at 4 ug/ml by checkerboard method relative to control; type: functional
Pseudomonas aeruginosa [4] = experiment: Bactericidal activity against Pseudomonas aeruginosa ATCC 27853; type: functional; conditions: read-out: MBC99.9
Summary of the method: (§1)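 MBC from MIC plates at end point: 50 μL from each well with no visible growth plated on tryptic soy agar and counted. MBC taken as lowest concentration giving ≥99.9% fall in viable count relative to initial inoculum. Three independent experiments, one replicate each.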

Acinetobacter baumannii [5] = experiment: Antibacterial activity against Acinetobacter baumannii ATCC 19606 after 18 to 20 hrs by broth microdilution method; type: functional; conditions: ATCC 19606 = CIP 70.34 = JCM 6841
Acinetobacter baumannii [6] = experiment: Potentiation of erythromycin-mediated antibacterial activity against Acinetobacter baumannii ATCC 19606 assessed as decrease in erythromycin MIC at 4 ug/ml by checkerboard method relative to control; type: functional, ATCC 19606 = CIP 70.34 = JCM 6841
Klebsiella pneumoniae [7] = experiment: Potentiation of rifampicin-mediated antibacterial activity against Klebsiella pneumoniae ATCC 13883 assessed as rifampicin MIC at 2 ug/ml by checkerboard method (reference value: 16 ug/ml); type: functional
Staphylococcus aureus [8] = experiment: Antibacterial activity against methicillin-resistant Staphylococcus aureus ATCC 43300 after 18 to 20 hrs by broth microdilution method; type: functional
Summary of the method: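 Broth microdilution in tryptic soy broth: 2-fold dilutions mixed 1:1 with ~1.5 × 10^5 CFU/mL bacterial suspension in TSB, final 0.5–32 μg/mL, 37 °C for 18–20 h. MIC = lowest concentration with no visible growth. At least three independent experiments, one replicate each.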

Escherichia coli [9] = experiment: Antibacterial activity against Escherichia coli ATCC 25922 in presence of 100% serum measured immediately post compound addition in serum by broth microdilution method; type: functional
Summary of the method: (§2)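 Serum stability: compound added to 100% human serum at final 64 μg/mL, held at 37 °C, sampled at 0, 6, 12 and 24 h. […] Residual activity compared with untreated control.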

Escherichia coli [10] = experiment: Antibacterial activity against Escherichia coli ATCC 25922 after 18 to 20 hrs in presence of 95% serum by broth microdilution method; type: functional
Summary of the method: (§3)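 Same microdilution with human serum as medium: compound 2-fold diluted in 100% serum, mixed 1:1 with 90% serum holding ~1.5 × 10^5 CFU/mL, giving 95% serum and final 0.5–64 μg/mL. MIC read as no visible growth after incubation as for the broth test.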

Klebsiella pneumoniae [11] = experiment: Potentiation of rifampicin-mediated antibacterial activity against Klebsiella pneumoniae ATCC 13883 assessed as decrease in rifampicin MIC at 2 ug/ml by checkerboard method relative to control; type: functional
Klebsiella pneumoniae [12] = experiment: Antibacterial activity against Klebsiella pneumoniae ATCC 13883 after 18 to 20 hrs by broth microdilution method; type: functional
Acinetobacter baumannii [13] = experiment: Potentiation of clarithromycin-mediated antibacterial activity against Acinetobacter baumannii ATCC 19606 assessed as decrease in clarithromycin MIC at 4 ug/ml by checkerboard method relative to control; type: functional, ATCC 19606 = CIP 70.34 = JCM 6841
Staphylococcus aureus [14] = experiment: Antibacterial activity against Staphylococcus aureus ATCC 29213 after 18 to 20 hrs in presence of 95% serum by broth microdilution method; type: functional; summary of the method: as §3
Klebsiella pneumoniae [15] = experiment: Potentiation of ampicillin-mediated antibacterial activity against Klebsiella pneumoniae ATCC 13883 assessed as decrease in ampicillin MIC at 4 ug/ml by checkerboard method relative to control; type: functional
Klebsiella pneumoniae [16] = experiment: Potentiation of vancomycin-mediated antibacterial activity against Klebsiella pneumoniae ATCC 13883 assessed as decrease in vancomycin MIC at 4 ug/ml by checkerboard method relative to control; type: functional
Enterococcus faecium [17] = experiment: Antibacterial activity against Enterococcus faecium ATCC 19434 after 18 to 20 hrs by broth microdilution method; type: functional
Summary of the method: (§4)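 Broth microdilution in tryptic soy broth: 2-fold dilutions mixed 1:1 with ~1.5 × 10^5 CFU/mL inoculum, final 0.5–32 μg/mL; 37 °C, 18–20 h. MIC taken as lowest concentration giving no visible growth. At least three independent experiments, one replicate each.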

Acinetobacter baumannii [18] = experiment: Potentiation of vancomycin-mediated antibacterial activity against Acinetobacter baumannii ATCC 19606 assessed as decrease in vancomycin MIC at 4 ug/ml by checkerboard method relative to control; type: functional, ATCC 19606 = CIP 70.34 = JCM 6841
Acinetobacter baumannii [19] = experiment: Potentiation of rifampicin-mediated antibacterial activity against Acinetobacter baumannii ATCC 19606 assessed as rifampicin MIC at 2 ug/ml by checkerboard method (reference value: 16 ug/ml); type: functional; conditions: ATCC 19606 = CIP 70.34 = JCM 6841
Escherichia coli [20] = experiment: Antibacterial activity against Escherichia coli ATCC 25922 in presence of 100% serum after 12 hrs by broth microdilution method; type: functional; conditions: ATCC 25922, 12 h; summary of the method: as §2
Escherichia coli [21] = experiment: Antibacterial activity against Escherichia coli ATCC 25922 after 18 to 20 hrs by broth microdilution method; type: functional; summary of the method: as §4
Escherichia coli [22] = experiment: Antibacterial activity against Escherichia coli ATCC 25922 in presence of 100% serum after 6 hrs by broth microdilution method; type: functional; conditions: ATCC 25922, 6 h; summary of the method: as §2
Pseudomonas aeruginosa [23] = experiment: Antibacterial activity against Pseudomonas aeruginosa ATCC 27853 after 18 to 20 hrs by broth microdilution method; type: functional; summary of the method: as §4
Staphylococcus aureus [24] = experiment: Antibacterial activity against Staphylococcus aureus ATCC 29213 after 18 to 20 hrs by broth microdilution method; type: functional; summary of the method: as §4
Klebsiella pneumoniae [25] = experiment: Potentiation of clarithromycin-mediated antibacterial activity against Klebsiella pneumoniae ATCC 13883 assessed as decrease in clarithromycin MIC at 4 ug/ml by checkerboard method relative to control; type: functional
Escherichia coli [26] = experiment: Antibacterial activity against Escherichia coli ATCC 25922 in presence of 100% serum after 24 hrs by broth microdilution method; type: functional; conditions: ATCC 25922, 24 h; summary of the method: as §2
Acinetobacter baumannii [27] = experiment: Potentiation of ampicillin-mediated antibacterial activity against Acinetobacter baumannii ATCC 19606 assessed as decrease in ampicillin MIC at 4 ug/ml by checkerboard method relative to control; type: functional, ATCC 19606 = CIP 70.34 = JCM 6841
Pseudomonas aeruginosa [28] = experiment: Bactericidal activity against Pseudomonas aeruginosa ATCC 27853 after 60 mins in presence of LPS; type: functional
Summary of the method: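 P. aeruginosa at ~10^6 CFU/mL in TSB with E. coli O111:B4 LPS (final 10, 25, 50 or 100 μg/mL), then compound at final 16 μg/mL. Incubated 37 °C, 200 rpm, 60 min; survivors counted on TSA. Three independent experiments, one replicate each.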

Acinetobacter baumannii [29] = experiment: Bactericidal activity against Acinetobacter baumannii ATCC 19606; type: functional; conditions: ATCC 19606 = CIP 70.34 = JCM 6841, read-out: MBC99.9; summary of the method: as §1
Enterococcus faecium [30] = experiment: Bactericidal activity against Enterococcus faecium ATCC 19434; type: functional; conditions: read-out: MBC99.9; summary of the method: as §1
Staphylococcus aureus [31] = experiment: Bactericidal activity against methicillin-resistant Staphylococcus aureus ATCC 43300; type: functional; conditions: read-out: MBC99.9
Summary of the method: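 MBC taken at the end of the MIC test: 50 μL from each well without visible growth plated on tryptic soy agar. MBC = lowest concentration giving ≥99.9% reduction in viable cells relative to the initial inoculum. Three independent experiments, one replicate each.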

Klebsiella pneumoniae [32] = experiment: Bactericidal activity against Klebsiella pneumoniae ATCC 13883; type: functional; conditions: read-out: MBC99.9; summary of the method: as §1
Staphylococcus aureus [33] = experiment: Bactericidal activity against Staphylococcus aureus ATCC 29213; type: functional; conditions: read-out: MBC99.9; summary of the method: as §1
Escherichia coli [34] = experiment: Bactericidal activity against Escherichia coli ATCC 25922; type: functional; conditions: read-out: MBC99.9; summary of the method: as §1

## CCO/N=C(\C(=O)N[C@@H]1C(=O)N2C(C(=O)[O-])=C(Sc3nc(-c4cc[n+](C)cc4)cs3)CS[C@H]12)c1nsc(NP(=O)(O)O)n1
Staphylococcus aureus [1]
  Activity: inactive

## CC[C@H](C)[C@H](NC(=O)[C@H](CCN)NC(=O)[C@@H](N)CC1CCCCC1)C(=O)N[C@@H](CCN)C(=O)N[C@H](Cc1ccccc1)C(=O)N[C@@H](CC(C)C)C(=O)N[C@@H](CCN)C(=O)N[C@@H](C(=O)N[C@@H](CC(C)C)C(=O)N[C@@H](CO)C(N)=O)C(C)C (H-[Cha][Dab]I[Dab][dF]L[Dab][dV]LS-NH2)
Acinetobacter baumannii [2]
  fold change (FC): 4096
Klebsiella pneumoniae [3]
  fold change (FC): 512
Pseudomonas aeruginosa [4]
  MBC: 16 to 32 µg/mL (≈ 14 to 28 µM)
Acinetobacter baumannii [5]
  MIC: ≥ 32 µg/mL
Acinetobacter baumannii [6]
  fold change (FC): 64
Klebsiella pneumoniae [7]
  MIC: 0.0039 µg/mL
Staphylococcus aureus [8]
  MIC: 32 µg/mL (≈ 28 µM)
Escherichia coli [9]
  MIC: 1 to 2 µg/mL
Escherichia coli [10]
  MIC: 2 µg/mL
Klebsiella pneumoniae [11]
  fold change (FC): >=8192
Klebsiella pneumoniae [12]
  MIC: 32 µg/mL (≈ 28 µM)
Acinetobacter baumannii [13]
  fold change (FC): 2048
Staphylococcus aureus [14]
  MIC: > 64 µg/mL
Klebsiella pneumoniae [15]
  fold change (FC): 1
Klebsiella pneumoniae [16]
  fold change (FC): 1
Enterococcus faecium [17]
  MIC: > 32 µg/mL
Acinetobacter baumannii [18]
  fold change (FC): 32 - 64
Acinetobacter baumannii [19]
  MIC: 0.0039 to 0.0078 µg/mL
Escherichia coli [20]
  MIC: > 32 µg/mL
Escherichia coli [21]
  MIC: 4 to 8 µg/mL (≈ 3.5 to 7 µM)
Escherichia coli [22]
  MIC: > 32 µg/mL
Pseudomonas aeruginosa [23]
  MIC: 2 to 8 µg/mL (≈ 1.75 to 7 µM)
Staphylococcus aureus [24]
  MIC: > 32 µg/mL
Klebsiella pneumoniae [25]
  fold change (FC): 2048 - 4096
Escherichia coli [26]
  MIC: > 32 µg/mL
Acinetobacter baumannii [27]
  fold change (FC): 2 - 4

## CCCCCCC(=O)N[C@@H](CCN)C(=O)N[C@@H](Cc1ccccc1)C(=O)N[C@@H](CCN)C(=O)N[C@H](Cc1ccccc1)C(=O)N[C@@H](CC(C)C)C(=O)N[C@@H](CCN)C(=O)N[C@H](CC(C)C)C(=O)N[C@@H](Cc1ccccc1)C(=O)N[C@@H](CO)C(N)=O (Heptanoyl-[Dab]F[Dab][dF]L[Dab][dL]FS-NH2)
Pseudomonas aeruginosa [28]
  Activity: inactive
Pseudomonas aeruginosa [4]
  MBC: 4 µg/mL (≈ 3.38 µM)
Acinetobacter baumannii [5]
  MIC: 2 to 4 µg/mL (≈ 1.69 to 3.38 µM)
Staphylococcus aureus [8]
  MIC: 8 µg/mL (≈ 6.75 µM)
Acinetobacter baumannii [29]
  MBC: 4 µg/mL (≈ 3.38 µM)
Escherichia coli [10]
  MIC: 32 µg/mL
Enterococcus faecium [30]
  MBC: 16 µg/mL (≈ 13.5 µM)
Staphylococcus aureus [31]
  MBC: 8 to 16 µg/mL (≈ 6.75 to 13.5 µM)
Klebsiella pneumoniae [32]
  MBC: 2 µg/mL (≈ 1.69 µM)
Klebsiella pneumoniae [12]
  MIC: 1 µg/mL (≈ 0.844 µM)
Staphylococcus aureus [14]
  MIC: 32 to 64 µg/mL
Enterococcus faecium [17]
  MIC: 8 µg/mL (≈ 6.75 µM)
Escherichia coli [21]
  MIC: 0.5 to 2 µg/mL (≈ 0.422 to 1.69 µM)
Staphylococcus aureus [33]
  MBC: 8 to 32 µg/mL (≈ 6.75 to 27 µM)
Pseudomonas aeruginosa [23]
  MIC: 1 to 2 µg/mL (≈ 0.844 to 1.69 µM)
Escherichia coli [34]
  MBC: 8 to 16 µg/mL (≈ 6.75 to 13.5 µM)
Staphylococcus aureus [24]
  MIC: 8 µg/mL (≈ 6.75 µM)
